Active and inactive are the calls of the source. The rule behind the calls is not given here.
Assays:
Cannabinoid receptor 2 [1] = target: T1, Cannabinoid receptor 2 (Homo sapiens, UniProt P34972); experiment: Displacement of [3H]CP-55,940 from CB2 receptor (unknown origin) after 1 hr by scintillation counting analysis
Cannabinoid receptor 2 [2] = target: T1, Cannabinoid receptor 2; experiment: Inverse agonist activity at human CB2 receptor expressed in CHO cells assessed as increase in forskolin-induced cAMP production after 45 mins in presence of phosphodiesterase inhibitor RO20-1724; format: functional, cell-based
Homo sapiens = species on record: Homo sapiens; experiment: Selectivity index, ratio of Ki for CB1 receptor (unknown origin) to Ki for CB2 receptor (unknown origin)
Cannabinoid receptor 1 = Cannabinoid receptor 1 (Homo sapiens, UniProt P21554)
Chain of Cannabinoid receptor 1 (P21554 whole entry): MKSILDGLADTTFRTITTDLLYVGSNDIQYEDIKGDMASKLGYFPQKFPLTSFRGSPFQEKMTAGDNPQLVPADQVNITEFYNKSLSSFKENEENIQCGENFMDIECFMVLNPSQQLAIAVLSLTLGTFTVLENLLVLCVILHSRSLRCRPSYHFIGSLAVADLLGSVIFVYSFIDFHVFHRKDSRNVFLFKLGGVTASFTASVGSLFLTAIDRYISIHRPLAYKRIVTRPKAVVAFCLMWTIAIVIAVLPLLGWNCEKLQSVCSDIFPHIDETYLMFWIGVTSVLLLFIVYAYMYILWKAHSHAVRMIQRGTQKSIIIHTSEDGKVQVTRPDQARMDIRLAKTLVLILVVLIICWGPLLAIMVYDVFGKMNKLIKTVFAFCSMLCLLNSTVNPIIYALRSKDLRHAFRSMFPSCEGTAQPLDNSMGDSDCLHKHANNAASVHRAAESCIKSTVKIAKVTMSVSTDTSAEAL

RAW264.7 [3] = experiment: Cytotoxicity against mouse RAW264.7 cells assessed as cell viability at 2.5 uM after 3 days by MTT assay relative to vehicle-treated control; format: cell-based; details: raw264.7, 72 h
Outline: (§1)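 Survival measured by MTT and expressed as percent of vehicle control. Mean ± S.E.M. of experiments run in triplicate.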

RAW264.7 [4] = experiment: Cytotoxicity against mouse RAW264.7 cells assessed as cell viability at […] after 3 days by MTT assay; format: cell-based; details: raw264.7, 72 h
RAW264.7 [5] = experiment: Inhibition of RANKL-induced osteoclastogenesis in mouse RAW264.7 cells after 5 days by TRAP assay; format: functional, cell-based
Outline: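 RAW 264.7 cells, 3×10^3 per well, grown 24 h in αMEM/10% FBS, then switched to medium with RANKL (15 ng/mL) plus compound (0.1–10 µM). After 5 days cells fixed and TRAP-stained; TRAP+ cells with more than three nuclei scored as osteoclasts. Mean of three experiments in triplicate.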

RAW264.7 [6] = experiment: Inhibition of RANKL-induced osteoclastogenesis in mouse RAW264.7 cells at 10 uM after 5 days by TRAP assay relative to control; format: functional; details: RAW264.7, 120 h
Outline: (§2)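 RAW 264.7 murine monocytic cells were seeded at 3 × 10^3 per well and cultured 24 h in αMEM with 10% FBS. Medium was then replaced with the same medium containing RANKL (15 ng/mL) plus test compound. […] Mean of three experiments, each in triplicate.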

RAW264.7 [7] = experiment: Cytotoxicity against mouse RAW264.7 cells assessed as cell viability at 5 uM after 3 days by MTT assay; format: cell-based; details: raw264.7, 72 h; outline: as §1
RAW264.7 [8] = experiment: Inhibition of RANKL-induced osteoclastogenesis in mouse RAW264.7 cells at 1 uM after 5 days by TRAP assay relative to control; format: functional; outline: as §2
RAW264.7 [9] = experiment: Cytotoxicity against mouse RAW264.7 cells assessed as cell viability at 5 to 10 uM after 3 days by MTT assay; format: cell-based; details: raw264.7, 72 h; outline: as §1
RAW264.7 [10] = experiment: Inhibition of RANKL-induced osteoclastogenesis in mouse RAW264.7 cells at 0.1 uM after 5 days by TRAP assay relative to control; format: functional; details: RAW264.7, 120 h; outline: as §2

T1 sequence (P34972 whole entry): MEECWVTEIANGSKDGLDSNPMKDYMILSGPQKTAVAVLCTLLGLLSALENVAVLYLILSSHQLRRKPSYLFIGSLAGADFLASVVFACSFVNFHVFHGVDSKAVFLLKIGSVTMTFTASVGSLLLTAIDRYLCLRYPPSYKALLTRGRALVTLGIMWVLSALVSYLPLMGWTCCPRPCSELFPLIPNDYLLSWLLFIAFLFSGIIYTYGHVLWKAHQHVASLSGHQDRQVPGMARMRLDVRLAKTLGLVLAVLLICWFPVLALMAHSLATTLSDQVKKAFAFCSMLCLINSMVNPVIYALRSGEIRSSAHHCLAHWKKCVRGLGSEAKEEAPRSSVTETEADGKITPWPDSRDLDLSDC

Ki (Cannabinoid receptor 2 [1]; read-out: Ki) | Ratio Ki (Homo sapiens) | SMILES | also measured
3.4 nM | 151 | CCN(CC)c1ccc(CN(c2ccc(C)cc2)S(=O)(=O)c2ccccc2)cc1 | EC50 (Cannabinoid receptor 2 [2]): 609 nM
72 nM | > 277 | CCN(CC)c1ccc(CN(C(=O)Cc2ccccc2)c2ccc(C)cc2)cc1 | Ki (Cannabinoid receptor 1): > 20000 nM
> 20000 nM |  | CCCCCCCN(Cc1ccc(N(CC)CC)cc1)S(=O)(=O)c1ccc(OC(C)C)cc1 | 
13000 nM |  | CCCCCCCN(Cc1ccc(N(CC)CC)cc1)S(=O)(=O)c1ccc(C(C)C)cc1 | 
5.8 nM | 37 | CCN(CC)c1ccc(CN(c2ccc(C)cc2)S(=O)(=O)c2cccc(C)c2)cc1 | 
638 nM |  | CCCCCCCC(=O)N(Cc1ccc(N(CC)CC)cc1)[C@]12C[C@H]3C[C@H](C[C@H](C3)C1)C2 | 
2300 nM |  | CCCCCCCN(Cc1ccc(N(CC)CC)cc1)S(=O)(=O)c1cccc(C)c1 | 
273 nM |  | CCCCCCCN(Cc1ccc(N(CC)CC)cc1)S(=O)(=O)Cc1ccccc1 | 
4.3 nM | 782 | CCN(CC)c1ccc(CN(c2ccc(C)cc2)S(=O)(=O)c2ccc(C(C)C)cc2)cc1 | 
 |  | CCN(CC)c1ccc(CN(C(=O)Cc2ccc(Cl)cc2)[C@]23C[C@H]4C[C@H](C[C@H](C4)C2)C3)cc1 | Ki (Cannabinoid receptor 1): > 20000 nM
6740 nM |  | CCCCCCCN(Cc1ccc(N(CC)CC)cc1)S(=O)(=O)c1ccc(Cl)cc1 | 
3 nM |  | CCN(CC)c1ccc(CN(c2ccc(C)cc2)S(=O)(=O)c2ccc(Cl)cc2)cc1 | 
5190 nM |  | CCCCCCCN(Cc1ccc(N(CC)CC)cc1)S(=O)(=O)c1ccc(OC)cc1 | 
> 20000 nM |  | CCCCCCCC(=O)N(CCCCCCC)Cc1ccc(N(CC)CC)cc1 | 
5.6 nM | 153 | CCN(CC)c1ccc(CN(c2ccc(C)cc2)S(=O)(=O)c2ccc(F)cc2)cc1 | 
212 nM |  | CCCCCCCN(Cc1ccc(N(CC)CC)cc1)C(=O)C1CCCCC1 | 

Ki (Cannabinoid receptor 2 [1]; read-out: Ki) | Ratio Ki (Homo sapiens) | SMILES | also measured
36 nM | 183 | CCN(CC)c1ccc(CN(c2ccc(Cl)cc2)S(=O)(=O)c2ccc(Cl)cc2)cc1 | 
1100 nM |  | CCCCCCCN(Cc1ccc(N(CC)CC)cc1)S(=O)(=O)c1ccc(F)cc1 | 
38 nM | > 333 | CCN(CC)c1ccc(CN(C(=O)Cc2ccccc2)[C@]23C[C@H]4C[C@H](C[C@H](C4)C2)C3)cc1 | Ki (Cannabinoid receptor 1): > 20000 nM
222 nM |  | CCN(CC)c1ccc(CN(c2ccc(Cl)cc2)S(=O)(=O)c2ccc(C(C)C)cc2)cc1 | 
1280 nM |  | CCCCCCCN(Cc1ccc(N(CC)CC)cc1)C(=O)c1ccc(N(C)C)cc1 | 
5.4 nM |  | CCN(CC)c1ccc(CN(c2ccc(C)cc2)S(=O)(=O)c2ccc(C)cc2)cc1 | 
192 nM | 26 | Cc1ccc(S(=O)(=O)N(CCc2ccc(Cl)cc2)S(=O)(=O)c2ccc(C)cc2)cc1 | 
2.8 nM |  | CCN(CC)c1ccc(CN(c2ccc(Cl)cc2)S(=O)(=O)c2cccc(C)c2)cc1 | 
6740 nM |  | CCN(CC)c1ccc(CNc2ccc(Cl)cc2)cc1 | 
20000 nM |  | CCN(CC)c1ccc(CN[C@]23C[C@H]4C[C@H](C[C@H](C4)C2)C3)cc1 | 
37 nM | 3.7 | CCN(CC)c1ccc(CN(c2ccc(Cl)cc2)S(=O)(=O)c2ccc(C)cc2)cc1 | 
1310 nM |  | CCCCCCCN(Cc1ccc(N(CC)CC)cc1)C(=O)Cc1ccccc1 | 
 |  | CCCCCCCN(Cc1ccc(N(CC)CC)cc1)S(=O)(=O)CCCC | Ki (Cannabinoid receptor 2 [1]; read-out: pKi (converted)): 697 nM
164 nM | 121 | CCN(CC)c1ccc(CN(C(=O)C2CCCCC2)c2ccc(Cl)cc2)cc1 | Ki (Cannabinoid receptor 1): > 20000 nM
222 nM | 0.9 | CCN(CC)c1ccc(CN(C(=O)C2CCCCC2)c2ccc(C)cc2)cc1 | 
 |  | CCN(CC)c1ccc(CN([C@]23C[C@H]4C[C@H](C[C@H](C4)C2)C3)S(=O)(=O)c2ccc(C)cc2)cc1 | Ki (Cannabinoid receptor 1): > 20000 nM

SMILES | Ki (Cannabinoid receptor 2 [1]; read-out: Ki) | Ratio Ki (Homo sapiens) | also measured
CCN(CC)c1ccc(CN(C(=O)C2CCCCC2)[C@]23C[C@H]4C[C@H](C[C@H](C4)C2)C3)cc1 | 35 nM | > 571 | Ki (Cannabinoid receptor 1): > 20000 nM
CCN(CC)c1ccc(CN([C@]23C[C@H]4C[C@H](C[C@H](C4)C2)C3)S(=O)(=O)c2ccc(OC)cc2)cc1 | 137 nM |  | 
CCN(CC)c1ccc(CN(c2ccc(Cl)cc2)S(=O)(=O)c2ccc(OC)cc2)cc1 | 14 nM | > 1430 | Activity (RAW264.7 [3]): Non-toxic; Activity (RAW264.7 [4]): Non-toxic; inhibition (RAW264.7 [5]): Dose-dependent effect; inhibition at 10 µM (RAW264.7 [6]): > 95%; Activity (RAW264.7 [7]): Toxic; inhibition (RAW264.7 [8]): Active; Activity (RAW264.7 [9]): Toxic; Ki (Cannabinoid receptor 1): > 20000 nM; EC50 (Cannabinoid receptor 2 [2]): 16.4 nM
CCN(CC)c1ccc(CN([C@]23C[C@H]4C[C@H](C[C@H](C4)C2)C3)S(=O)(=O)c2cccc(C)c2)cc1 | 19 nM |  | Activity (RAW264.7 [4]): Non-toxic; inhibition (RAW264.7 [5]): Dose-dependent effect; inhibition at 10 µM (RAW264.7 [6]): > 95%; Ki (Cannabinoid receptor 1): 8220 nM
CCN(CC)c1ccc(CN(c2ccc(Cl)cc2)S(=O)(=O)c2ccc(F)cc2)cc1 | 73 nM | 15 | 
CCCCCCCN(Cc1ccc(N(CC)CC)cc1)C(=O)Cc1ccc(Cl)cc1 | 696 nM |  | 
CCN(CC)c1ccc(CN([C@]23C[C@H]4C[C@H](C[C@H](C4)C2)C3)S(=O)(=O)c2ccc(C(C)C)cc2)cc1 | 457 nM |  | 
CCN(CC)c1ccc(CN([C@]23C[C@H]4C[C@H](C[C@H](C4)C2)C3)S(=O)(=O)c2ccc(Cl)cc2)cc1 | 173 nM | 11 | Ki (Cannabinoid receptor 1): 2030 nM
CCN(CC)c1ccc(CN([C@]23C[C@H]4C[C@H](C[C@H](C4)C2)C3)S(=O)(=O)c2ccccc2)cc1 | 84 nM | 130 | Ki (Cannabinoid receptor 1): 11000 nM
CCN(CC)c1ccc(CN(C(=O)Cc2ccc(Cl)cc2)c2ccc(Cl)cc2)cc1 | 136 nM | 147 | 
CCN(CC)c1ccc(CN(C(=O)Cc2ccc(Cl)cc2)c2ccc(C)cc2)cc1 | 107 nM | 29 | 
CCN(CC)c1ccc(CN([C@]23C[C@H]4C[C@H](C[C@H](C4)C2)C3)S(=O)(=O)c2ccc(F)cc2)cc1 | 25 nM |  | Ki (Cannabinoid receptor 1): 4270 nM; EC50 (Cannabinoid receptor 2 [2]): 268 nM
CCN(CC)c1ccc(CN(c2ccc(C)cc2)S(=O)(=O)c2ccc(OC)cc2)cc1 | 0.5 nM | 2590 | Activity (RAW264.7 [3]): Non-toxic; inhibition (RAW264.7 [5]): Dose-dependent effect; inhibition at 0.1 µM (RAW264.7 [10]): 46%; inhibition at 10 µM (RAW264.7 [6]): 100%; Activity (RAW264.7 [7]): Toxic; inhibition at 1 µM (RAW264.7 [8]; RAW264.7, 120 h): 97%; Activity (RAW264.7 [9]): Toxic; EC50 (Cannabinoid receptor 2 [2]): 42.7 nM

Source: ChEMBL document CHEMBL2321866 (J Med Chem, 2013)
